Source: ChEMBL document CHEMBL4680311, “Synthesis, characterization, in vitro SAR study, and preliminary in vivo toxicity evaluation of naphthylmethyl substituted bis-imidazolium salts” (Bioorg Med Chem, 2021)

Experiments:
[1] = test system: HOP-92; assay: Growth inhibition of human HOP-92 cells incubated for 48 hrs by sulforhodamine B assay; assay type: functional
In short: (§1)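 NCI DTP NCI-60 five-dose screen, same procedure as the one-dose assay: 24 h preincubation, then 48 h exposure. Five tenfold-spaced concentrations were used, from 100 μM to 10 nM or from 25 μM to 2.5 nM depending on compound. GI50, TGI and LC50 were read from growth-percentage curves relative to control cells.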

[2] = test system: HOP-92; assay: Antiproliferative activity against human HOP-92 cells assessed as cell growth at 10 uM incubated for 48 hrs by sulforhodamine B assay relative to control; assay type: functional; settings: read-out: Activity
In short: (§2)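 NCI DTP NCI-60 one-dose screen on the NSCLC panel. Cells were seeded at densities set by doubling rate and incubated 24 h. They were then exposed to a single 10 μM dose for 48 h. Each value is a growth percentage relative to the initial cell population: positive means net growth, negative means net cell kill.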

[3] = test system: NCI-H322M; assay: Antiproliferative activity against human NCI-H322M cells assessed as cell growth at 10 uM incubated for 48 hrs by sulforhodamine B assay relative to control; assay type: functional; settings: read-out: Activity; in short: as §2
[4] = test system: NCI-H322M; assay: Growth inhibition of human NCI-H322M cells incubated for 48 hrs by sulforhodamine B assay; assay type: functional; in short: as §1
[5] = test system: EKVX; assay: Antiproliferative activity against human EKVX cells assessed as cell growth at 10 uM incubated for 48 hrs by sulforhodamine B assay relative to control; assay type: functional; settings: read-out: Activity; in short: as §2
[6] = test system: NCI-H226; assay: Growth inhibition of human NCI-H226 cells incubated for 48 hrs by sulforhodamine B assay; assay type: functional; in short: as §1
[7] = test system: NCI-H460; assay: Growth inhibition of human NCI-H460 cells incubated for 48 hrs by sulforhodamine B assay; assay type: functional; in short: as §1
[8] = test system: A549; assay: Cytotoxicity against human A549 cells assessed as cell growth inhibition measured after 72 hrs by MTT assay; assay type: functional, cell-based; settings: A549, 72 h
In short: (§3)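 Cells kept in RPMI 1640 with 10% FBS at 37 °C, 5% CO₂, passaged every 2–3 days; grown to confluence, seeded at 5,000–7,000 cells/well depending on line, incubated 24 h. Compounds dissolved in 1% DMSO, diluted in medium to 1, 4, 16, 32 μM (6 replicates each), 72 h exposure. MTT 3–4 h, medium aspirated, DMSO added, 15 min, OD 540 nm; IC50 relative to untreated cells.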

[9] = test system: HOP-62; assay: Growth inhibition of human HOP-62 cells incubated for 48 hrs by sulforhodamine B assay; assay type: functional; in short: as §1
[10] = test system: NCI-H460; assay: Antiproliferative activity against human NCI-H460 cells assessed as cell growth at 10 uM incubated for 48 hrs by sulforhodamine B assay relative to control; assay type: functional; settings: read-out: Activity; in short: as §2
[11] = test system: A549; assay: Antiproliferative activity against human A549/ATCC cells assessed as cell growth at 10 uM incubated for 48 hrs by sulforhodamine B assay relative to control; assay type: functional; settings: read-out: Activity; in short: as §2
[12] = test system: NCI-H23; assay: Antiproliferative activity against human NCI-H23 cells assessed as cell growth at 10 uM incubated for 48 hrs by sulforhodamine B assay relative to control; assay type: functional; settings: read-out: Activity; in short: as §2
[13] = Toxicity in C57BL/6 mouse assessed as body weight gain at 20 mg/kg, ip administered on day 0, 7, 14 and 29; assay type: organism-based; settings: in vivo, 96 h, time 4 day
In short: (§4)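 Male C57BL/6 mice, eight weeks old, acclimated 5 days, 3 per cage, 12 h light/dark, food and water ad libitum. IP injection of 100 μL of a 4 mg/mL solution in 20% 2-HPβCD sterile PBS (~20 mg/kg assuming 20 g mouse) on days 0, 7, 14, 29. Vehicle mice got 2-HPβCD on days 0, 7, 14, 21, 25, 29. Weighed and observed daily; sacrificed day 29.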

[14] = test system: NCI-H460; assay: Cytotoxicity against human NCI-H460 cells assessed as cell growth inhibition measured after 72 hrs by MTT assay; assay type: functional, cell-based; settings: NCI-H460, 72 h; in short: as §3
[15] = test system: NCI-H23; assay: Growth inhibition of human NCI-H23 cells incubated for 48 hrs by sulforhodamine B assay; assay type: functional; in short: as §1
[16] = test system: HOP-62; assay: Antiproliferative activity against human HOP-62 cells assessed as cell growth at 10 uM incubated for 48 hrs by sulforhodamine B assay relative to control; assay type: functional; settings: read-out: Activity; in short: as §2
[17] = test system: A549; assay: Growth inhibition of human A549/ATCC cells incubated for 48 hrs by sulforhodamine B assay; assay type: functional; settings: read-out: LC50 (the source's name); in short: as §1
[18] = Toxicity in C57BL/6 mouse assessed as body weight loss at 20 mg/kg, ip administered on day 0, 7, 14 and 29 relative to control; assay type: organism-based; settings: in vivo, 96 h, time 4 day
In short: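 Male C57BL/6 mice, 8 weeks old, acclimated 5 days, 12 h light/dark, 3 per cage, n = 3. Mice got 100 μL of 4 mg/mL drug in 20% 2-HPβCD in sterile PBS, about 20 mg/kg assuming 20 g, IP on days 0, 7, 14 and 29 (1 h before sacrifice). Vehicle mice were dosed IP on days 0, 7, 14, 21, 25 and 29. Weight and behaviour were checked daily; sacrifice was on day 29.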

[19] = test system: NCI-H226; assay: Antiproliferative activity against human NCI-H226 cells assessed as cell growth at 10 uM incubated for 48 hrs by sulforhodamine B assay relative to control; assay type: functional; settings: read-out: Activity; in short: as §2
[20] = test system: NCI-H1975; assay: Cytotoxicity against human NCI-H1975 cells assessed as cell growth inhibition measured after 72 hrs by MTT assay; assay type: functional, cell-based; settings: NCI-H1975, 72 h; in short: as §3
[21] = test system: EKVX; assay: Growth inhibition of human EKVX cells incubated for 48 hrs by sulforhodamine B assay; assay type: functional; in short: as §1
[22] = Toxicity in C57BL/6 mouse assessed as body weight loss recovery measured after second and third injection at 20 mg/kg, ip administered on day 0, 7, 14 and 29 relative to control; assay type: organism-based; settings: in vivo, 96 h, time 4 day; in short: as §4
[23] = Toxicity in C57BL/6 mouse assessed as body weight loss measured on day 6 at 20 mg/kg, ip administered on day 0, 7, 14 and 29; settings: in vivo
[24] = test system: NCI-H522; assay: Growth inhibition of human NCI-H522 cells incubated for 48 hrs by sulforhodamine B assay; assay type: functional; in short: as §1
[25] = test system: HCC827; assay: Cytotoxicity against human HCC827 cells assessed as cell growth inhibition measured after 72 hrs by MTT assay; assay type: functional, cell-based; settings: HCC827, 72 h; in short: as §3

Compound: [Br-].[Br-].c1ccc2cc(Cn3cc[n+](CCCCCCCCCCn4cc[n+](Cc5ccc6ccccc6c5)c4)c3)ccc2c1
- GI50 [1]: 0.396 µM
- LC50 (concentration giving 50% net cell kill) [1]: 15.2 µM
- growth at 10 µM [2]: -23.6%
- growth at 10 µM [3]: 34.5%
- GI50 [4]: 3.55 µM
- LC50 (concentration giving 50% net cell kill) [4]: 48.1 µM
- TGI [4]: 18.4 µM
- growth at 10 µM [5]: 13.7%
- GI50 [6]: 0.918 µM
- LC50 [6]: > 100 µM
- TGI [6]: 13.6 µM
- GI50 [7]: 0.376 µM
- LC50 (concentration giving 50% net cell kill) [7]: 45.9 µM
- TGI [7]: 10.1 µM
- IC50 [8]: < 1 µM
- GI50 [9]: 1.09 µM
- LC50 (concentration giving 50% net cell kill) [9]: 44.5 µM
- growth at 10 µM [10]: 11%
- growth at 10 µM [11]: 18.6%
- growth at 10 µM [12]: 5.67%
- Activity [13]: Toxic
- IC50 [14]: < 1 µM
- GI50 [15]: 0.445 µM
- LC50 [15]: 39.9 µM
- growth at 10 µM [16]: -4.86%
- CC50 [17]: 50.3 µM
- Activity [18]: 4%
- growth at 10 µM [19]: 39.5%
- IC50 [20]: 2 µM
- GI50 [21]: 0.442 µM
- LC50 [21]: 58.4 µM
- Activity [22]: Toxic
- body weight loss at 96 h [23]: 10%
- GI50 [24]: 0.436 µM
- CC50 ([24]; read-out: LC50 (the source's name)): 5.95 µM
- IC50 [25]: 7 µM
